Measurements reported in ChEMBL document CHEMBL2331388, “Flavone tetraglycosides and benzyl alcohol glycosides from the Mongolian medicinal plant Dracocephalum ruyschiana” (J Nat Prod, 2013).

These molecules were tested on Radical scavenging activity (assay: Antioxidant activity assessed as DPPH radical scavenging activity after 30 mins by microplate reader). Conditions: not given.
Assay type: functional
In short: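 Modified Mensor method. Sample in absolute MeOH at several concentrations mixed 1:1 with 0.06 mM DPPH in MeOH (100 μL each). Absorbance read at 510 nm at exactly 30 min, then percent inhibition calculated. IC50 taken as the concentration scavenging 50% of DPPH radicals. Triplicate runs. Rutin and Trolox used as reference standards.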

IC50 | SMILES
> 200 µg/mL | COc1ccc(-c2cc(=O)c3c(O)cc(O[C@@H]4O[C@H](CO[C@@H]5O[C@@H](C)[C@H](O)[C@@H](O)[C@H]5O)[C@@H](O)[C@H](O)[C@H]4O[C@@H]4O[C@H](CO)[C@@H](O)[C@H](O)[C@H]4O[C@@H]4O[C@H](CO)[C@@H](O)[C@H](O)[C@H]4O)cc3o2)cc1O
> 200 µg/mL | C[C@@H]1O[C@@H](OC[C@H]2O[C@@H](Oc3ccc(COC(=O)c4ccccc4)cc3)[C@H](O)[C@@H](O)[C@@H]2O)[C@H](O)[C@H](O)[C@H]1O
> 200 µg/mL | O=Cc1ccc(O)cc1 [4-HYDROXYBENZALDEHYDE]
> 200 µg/mL | C[C@@H]1O[C@@H](OC[C@H]2O[C@@H](OCc3ccccc3)[C@H](O)[C@@H](O)[C@@H]2O)[C@H](O)[C@H](O)[C@H]1O [HYDRANGEIFOLIN I]
> 200 µg/mL | CC(=O)OC[C@H]1O[C@@H](O[C@H]2[C@H](Oc3cc(O)c4c(=O)cc(-c5ccc(O)cc5)oc4c3)O[C@H](CO[C@@H]3O[C@@H](C)[C@H](O)[C@@H](O)[C@H]3O)[C@@H](O)[C@@H]2O)[C@H](O[C@@H]2O[C@H](CO)[C@@H](O)[C@H](O)[C@H]2O)[C@@H](O)[C@@H]1O
> 200 µg/mL | COc1cc([C@H]2Oc3c(OC)cc(CCCO)cc3[C@@H]2CO)ccc1O[C@@H]1O[C@H](CO)[C@@H](O)[C@H](O)[C@H]1O
> 200 µg/mL | COc1ccc(-c2cc(=O)c3c(O)cc(O[C@@H]4O[C@H](CO[C@@H]5O[C@@H](C)[C@H](O)[C@@H](O)[C@H]5O)[C@@H](O)[C@H](O)[C@H]4O[C@@H]4O[C@H](COC(C)=O)[C@@H](O)[C@H](O)[C@H]4O[C@@H]4O[C@H](CO)[C@@H](O)[C@H](O)[C@H]4O)cc3o2)cc1
> 200 µg/mL | O=C(O)/C=C/c1ccc(O)cc1 [COUMARIC ACID]
> 200 µg/mL | C[C@@H]1O[C@@H](OC[C@H]2O[C@@H](OCc3ccccc3)[C@H](O)[C@@H](O)[C@@H]2O)[C@H](OC(=O)/C=C\c2ccc(O)cc2)[C@H](O)[C@H]1O
> 200 µg/mL | COc1ccc(-c2cc(=O)c3c(O)cc(O[C@@H]4O[C@H](CO[C@@H]5O[C@@H](C)[C@H](O)[C@@H](O)[C@H]5O)[C@@H](O)[C@H](O)[C@H]4O[C@@H]4O[C@H](COC(C)=O)[C@@H](O)[C@H](O)[C@H]4O[C@@H]4O[C@H](CO)[C@@H](O)[C@H](O)[C@H]4O)cc3o2)cc1O
> 200 µg/mL | COc1ccc(-c2cc(=O)c3c(O)cc(O[C@@H]4O[C@H](CO[C@@H]5O[C@@H](C)[C@H](O)[C@@H](O)[C@H]5O)[C@@H](O)[C@H](O)[C@H]4O[C@@H]4O[C@H](CO)[C@@H](O)[C@H](O)[C@H]4O[C@@H]4O[C@H](CO)[C@@H](O)[C@H](O)[C@H]4O)cc3o2)cc1
> 200 µg/mL | COC(=O)/C=C/c1ccc(O)cc1 [METHYL P-HYDROXYCINNAMATE]
> 200 µg/mL | COc1ccc(-c2cc(=O)c3c(O)cc(O[C@@H]4O[C@H](CO[C@@H]5O[C@@H](C)[C@H](O)[C@@H](O)[C@H]5O)[C@@H](O)[C@H](O)[C@H]4O[C@@H]4O[C@H](CO)[C@@H](O)[C@H](OC(C)=O)[C@H]4O[C@@H]4O[C@H](CO)[C@@H](O)[C@H](O)[C@H]4O)cc3o2)cc1
> 200 µg/mL | O=c1c(O[C@@H]2O[C@H](CO)[C@@H](O)[C@H](O)[C@H]2O)c(-c2ccc(O)cc2)oc2cc(O)cc(O)c12 [ASTRAGALIN]
> 200 µg/mL | CC(O)(CC(=O)O)CC(=O)OCc1ccc(O[C@@H]2O[C@H](CO)[C@@H](O)[C@H](O)[C@H]2O)cc1 (stereo partly specified)
> 200 µg/mL | C[C@@H]1O[C@@H](OC[C@H]2O[C@@H](OCc3ccccc3)[C@H](O)[C@@H](O)[C@@H]2O)[C@H](O)[C@H](O)[C@H]1OC(=O)/C=C/c1ccc(O)cc1
> 200 µg/mL | C[C@@H]1O[C@@H](OC[C@H]2O[C@@H](OCc3ccccc3)[C@H](O)[C@@H](O)[C@@H]2O)[C@H](OC(=O)/C=C/c2ccc(O)cc2)[C@H](O)[C@H]1O
> 200 µg/mL | O=C(O)/C=C\c1ccc(O)cc1

SMILES | IC50
Oc1ccc(Cc2ccc(O)cc2)cc1 | > 200 µg/mL

Same assay, conditions: read-out: IC50

IC50 | SMILES
38.7 µM | C[C@@H]1O[C@@H](OC[C@H]2O[C@@H](Oc3c(-c4ccc(O)c(O)c4)oc4cc(O)cc(O)c4c3=O)[C@H](O)[C@@H](O)[C@@H]2O)[C@H](O)[C@H](O)[C@H]1O [RUTIN]
57.4 µM | O=C(/C=C/c1ccc(O)cc1)O[C@@H]1C[C@](O)(C(=O)O)C[C@@H](OC(=O)/C=C/c2ccc(O)c(O)c2)[C@H]1O
28.9 µM | O=C(/C=C/c1ccc(O)c(O)c1)O[C@@H]1[C@H](O)C[C@@](O)(C(=O)O)C[C@H]1OC(=O)/C=C/c1ccc(O)c(O)c1
328 µM | C=CCc1ccc(O[C@@H]2O[C@H](CO)[C@@H](O)[C@H](O)[C@H]2O)c(OC)c1 [CITRUSIN C]
223 µM | OC[C@H]1O[C@@H](OCc2ccccc2)[C@H](O)[C@@H](O)[C@@H]1O
60.6 µM | O=c1c(O[C@@H]2O[C@H](CO)[C@@H](O)[C@H](O)[C@H]2O)c(-c2ccc(O)c(O)c2)oc2cc(O)cc(O)c12 [ISOQUERCETIN]
45.5 µM | O=C(/C=C/c1ccc(O)c(O)c1)O[C@@H]1C[C@](O)(C(=O)O)C[C@@H](O)[C@H]1O [CHLOROGENIC ACID]
32.4 µM | O=C(/C=C/c1ccc(O)c(O)c1)O[C@@H]1C[C@](O)(C(=O)O)C[C@@H](OC(=O)/C=C/c2ccc(O)c(O)c2)[C@H]1O
284 µM | COc1cc([C@H]2Oc3c(OC)cc(CCCO)cc3[C@@H]2CO[C@@H]2O[C@H](CO)[C@@H](O)[C@H](O)[C@H]2O)ccc1O
62.4 µM | COc1cc(/C=C/C(=O)O)ccc1O [FERULATE]
25.9 µM | Cc1c(C)c2c(c(C)c1O)CCC(C)(C(=O)O)O2 (stereo unspecified) [TROLOX]
37.2 µM | O=C(O)[C@H]1O[C@@H](Oc2c(-c3ccc(O)c(O)c3)oc3cc(O)cc(O)c3c2=O)[C@H](O)[C@@H](O)[C@@H]1O [QUERCETIN GLUCURONIDE]
